This is an account of results in ChEMBL document CHEMBL4024789, “Neutral Porphyrin Derivative Exerts Anticancer Activity by Targeting Cellular Topoisomerase I (Top1) and Promotes Apoptotic Cell Death without Stabilizing Top1-DNA Cleavage Complexes” (J Med Chem, 2018).

By EC50 is commonly meant the concentration at which the effect is half-maximal. As a reminder, the IC50 is the concentration that gives 50% inhibition.

Assay [1] addresses T1, DNA topoisomerase 1 (Homo sapiens) (UniProt P11387).
T1 sequence (whole entry): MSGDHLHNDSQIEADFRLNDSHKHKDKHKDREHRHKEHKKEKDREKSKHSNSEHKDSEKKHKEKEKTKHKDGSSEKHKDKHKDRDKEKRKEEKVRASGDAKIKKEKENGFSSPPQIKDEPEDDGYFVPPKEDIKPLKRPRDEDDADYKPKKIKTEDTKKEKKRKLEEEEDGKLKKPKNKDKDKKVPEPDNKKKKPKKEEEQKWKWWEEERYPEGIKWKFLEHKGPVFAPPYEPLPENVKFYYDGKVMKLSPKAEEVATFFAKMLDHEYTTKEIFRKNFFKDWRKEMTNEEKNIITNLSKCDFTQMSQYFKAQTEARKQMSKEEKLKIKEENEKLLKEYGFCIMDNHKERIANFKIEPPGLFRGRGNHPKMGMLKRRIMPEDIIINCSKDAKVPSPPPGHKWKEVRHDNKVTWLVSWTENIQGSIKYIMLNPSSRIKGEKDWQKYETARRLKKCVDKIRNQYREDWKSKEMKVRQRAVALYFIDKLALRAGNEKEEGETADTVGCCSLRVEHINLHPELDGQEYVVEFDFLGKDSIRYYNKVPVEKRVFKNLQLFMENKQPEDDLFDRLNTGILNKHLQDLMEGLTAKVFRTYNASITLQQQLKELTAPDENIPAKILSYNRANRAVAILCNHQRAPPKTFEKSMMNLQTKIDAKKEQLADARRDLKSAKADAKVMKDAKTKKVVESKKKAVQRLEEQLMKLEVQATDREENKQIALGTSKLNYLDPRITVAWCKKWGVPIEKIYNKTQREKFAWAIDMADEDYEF
Nature of the assay: Inhibition of CPT-induced recombinant human EGFP-tagged topoisomerase-1- DNA cleavage complex formation assessed as restoration of Top1 mobility at 20 uM after 10 mins by FRAP assay. Further details: scale not given: the % may be the effect or the level left. The method in brief:
(§1)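 FRAP in living MCF7 cells transiently expressing EGFP-human Top1, 37 °C chamber. Treatment was CPT 5 μM or compound 20 μM for 10 min, or CPT for 10 min then compound for 10 min. A subnuclear spot was bleached for 30 ms at 488 nm; curves normalized to the prebleach signal.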

The target of assay [2] is T2, DNA topoisomerase 1 (Homo sapiens, UniProt P11387).
T2 sequence (P11387 whole entry): T1 sequence (whole entry)
As to the kind of experiment: Inhibition of recombinant human topoisomerase-1 expressed in baculovirus infected sf9 cells using supercoiled pBS SK(+) DNA as substrate preincubated for 5 mins followed by substrate addition measured after 15 mins by ethidium bromide staining based agarose gel electrophoresis method. In outline: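 Relaxation assay: 90 fmol supercoiled pBS (SK+) DNA with 30 fmol recombinant Top1 (Sf-9/baculovirus). Compound either preincubated with Top1 for 5 min before DNA addition, or added simultaneously with DNA; then 37 °C for 15 min. Vehicle 2% DMSO. Read on 1% agarose gel. EC50 from mean ± SD of three experiments.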

Assay [3] deals with T1, DNA topoisomerase 1 (Homo sapiens). As to the kind of experiment: Inhibition of CPT-induced recombinant human topoisomerase1-[…] cleavage complex at 10 to 50 uM after 30 mins using topoisomerase1 expressed in baculovirus infected sf9 cells by […].
For assay [4] the target is unchanged. Nature of the assay: Inhibition of […]-induced topoisomerase-1- genomic DNA cleavage complex in human MCF7 cells at 20 uM after 6 hrs by ICE assay. Type of assay: cell-based. In outline:
(§2)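 ICE bioassay in MCF7 cells. Treatment was CPT (10 μM) or compound (20 μM) for 12 h, or CPT for 6 h then compound for a further 6 h. Genomic DNA (0.5–4 μg) probed with anti-Top1 antibody. Quantified with n = 3, ± SEM, t test.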

Assay [5] has the same target. As to the kind of experiment: Inhibition of CPT-induced recombinant human topoisomerase1-supercoiled pBS SK(+) DNA cleavage complex after 30 mins using topoisomerase1 expressed in baculovirus infected sf9 cells by ethidium bromide staining based agarose gel electrophoresis method. In outline: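 Plasmid cleavage assay: 50 fmol supercoiled pBS (SK+) with 100 fmol recombinant Top1 plus compound or CPT, or Top1 with CPT before compound addition, at 37 °C for 30 min. Nicked (form II) and supercoiled (form I) DNA resolved by gel.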

The subject of assay [6] is HEK293. Nature of the assay: Cytotoxicity against HEK293 cells assessed as reduction in cell viability by MTT assay. Format: cell-based. Particulars: Homo sapiens. In outline: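 Survival of each cell line measured across a range of compound concentrations. Percent inhibition of viability at each concentration calculated against untreated control and IC50 estimated. MEFs were TDP1+/+ and TDP1–/– primary cells. Mean ± SD of at least three experiments in duplicate.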
On the technique in general: Tetrazolium dyes change colour on reduction, which living cells bring about.

Assay [7] relates to Bacteria. Nature of the assay: Induction of relaxed pBluescript SK(+) DNA intercalation (unknown origin) assessed as negative supercoiling at 50 to 300 uM after 15 mins by agarose gel electrophoresis method. The method in brief: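 Top1 unwinding assay: relaxed DNA made by reacting excess Top1 with supercoiled pBS (SK+) plasmid (50 fmol), then incubated with compound at 50, 100 or 300 μM; m-AMSA and etoposide as reference intercalator/non-intercalator. Topoisomers resolved on agarose gel.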

For assay [8], the system named is MCF7. Nature of the assay: Induction of DNA strand breaks in human MCF7 cells at 10 to 20 uM after 12 hrs by alkaline comet assay relative to control. Format: functional. In outline: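 MCF7 cells exposed 12 h; some pretreated with NAC (10 mM) for 30 min first. Alkaline comet assay; mean comet tail scored over 20–25 cells (average ± SEM).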
In assay [9] the target is T1, DNA topoisomerase 1 (Homo sapiens). As to the kind of experiment: Induction of proteasome-mediated topoisomerase-1 degradation in human MCF7 cells at 10 uM up to 12 hrs in presence of proteasome inhibitor MG132 by Western blot method. Format: cell-based. In outline:
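Whole-cell extracts of MCF7 cells treated with 10 μM for the indicated times, or preincubated with MG132 (100 nM) for 4 h before 12 h compound exposure. Top1 detected by Western blot with mouse monoclonal anti-Top1 (C21).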

The target is the same in assay [10]. As to the kind of experiment: Inhibition of recombinant human EGFP-tagged topoisomerase-1- DNA cleavage complex formation at 20 uM after 10 mins by FRAP assay. In outline:
as §1

Assay [11] relates to MCF7. As to the kind of experiment: Induction of ROS accumulation in human MCF7 cells at 10 uM up to 24 hrs in presence of ROS inhibitor NAC by CM-H2DCFDA dye based spectrofluorometric method. Type of assay: functional, cell-based. In outline: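 MCF7 cells treated with 10 μM for the indicated times, with 0.2% DMSO as vehicle control, or pretreated with NAC (10 mM) for 30 min. ROS read as DCF fluorescence from CM-H2DCFDA. Mean ± SD of three independent experiments.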

For assay [12], the target named is T1, DNA topoisomerase 1 (Homo sapiens). As to the kind of experiment: Inhibition of topoisomerase-1- genomic DNA cleavage complex in human MCF7 cells at 20 uM after 12 hrs by ICE assay. Type of assay: cell-based. The method in brief:
as §2

SMILES strings stand for the structures. The source made the active and inactive calls. The calls are words filed in the database; no cut-off is given here.

Take `CN(C)c1ccc(-c2c3nc(c(-c4ccc(N(C)C)cc4)c4ccc([nH]4)c(-c4ccc(C(=O)O)cc4)c4nc(c(-c5ccc(C(=O)O)cc5)c5ccc2[nH]5)C=C4)C=C3)cc1`: the Activity in assay [1] lay within 12 to 15%. Also, the EC50 in assay [2] came out at 381 nM. Besides, the inhibition result in [3], in assay [4], in assay [10] and in assay [12] was “Active” in each case. The inhibition entry in assay [5] was “Dose-dependent effect”. Moreover, the IC50 in assay [6] was over 10000 nM. The outcome in [7], in assay [9] and in [11] was inactive. For the same compound, the “fold change (FC)” value in assay [8] was determined as 8.
